Reference: ChEMBL document CHEMBL4765317, “Novel bacterial topoisomerase inhibitors derived from isomannide” (Eur J Med Chem, 2020)
In brackets after ≈: the same amount, converted by molar mass.

Experiments:
Streptococcus pyogenes = assay: Antibacterial activity against Streptococcus pyogenes LSI-1235 assessed as reduction in bacterial growth by CLSI based broth microdilution method; assay type: functional
Enterococcus faecalis = assay: Antibacterial activity against Enterococcus faecalis ATCC 29212 assessed as reduction in bacterial growth by CLSI based broth microdilution method; assay type: functional
Staphylococcus aureus [1] = assay: Antibacterial activity against Fluoroquinolone-resistant Staphylococcus aureus assessed as reduction in bacterial growth by CLSI based broth microdilution method; assay type: functional
Staphylococcus aureus [2] = assay: Potency index, ratio of MIC90 of ciprofloxacin to MIC90 of compound for antibacterial activity against Fluoroquinolone-resistant Staphylococcus aureus assessed as reduction in bacterial growth by CLSI based broth microdilution method; assay type: functional
[3] = Inhibition of Staphylococcus aureus topoisomerase IV using kDNA as substrate incubated for 30 mins by gel electrophoresis analysis; settings: read-out: IC50
Staphylococcus aureus [4] = assay: Antibacterial activity against Staphylococcus aureus harboring DNA gyrase D83N mutant assessed as reduction in bacterial growth by CLSI based broth microdilution method; assay type: functional
In short: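 MIC against an isogenic NBTI-resistant daughter strain carrying a D83N substitution in DNA gyrase, originally selected under NBTI pressure from multidrug-resistant MRSA isolate 3527. CLSI broth microdilution was used, with values in µg/mL.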

Nav1.5 (late current) = Nav1.5 (late current) (Homo sapiens, UniProt Q14524); assay: Inhibition of recombinant human Nav1.5 late expressed in human HEK293 cells at 30 uM in presence of ATXII by automated Qpatch clamp assay relative to control; assay type: ADME, cell-based; settings: HEK293 cells expressing recombinant human Nav1.5
In short: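 Part of an eight-assay CiPA panel run on a QPatch HT automated patch clamp at 3, 30 and 100 µM, in duplicate. The test compound came from a 30 mM DMSO stock. Data were filtered for seal quality, seal drop and current amplitude, and reported as mean percent inhibition.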

[5] = target: T1, Sodium channel protein type 5 subunit alpha (Homo sapiens, UniProt Q14524); assay: Activation of recombinant human Nav1.5 late expressed in human HEK293 cells assessed as activation of late current at 3 uM by automated Qpatch clamp assay relative to control; assay type: ADME, cell-based; settings: hek293, 3 µM
In short: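 Part of an eight-assay CiPA panel run in duplicate on an automated QPatch HT patch-clamp system at 3, 30 and 100 µM. Test compound came from a 30 mM DMSO stock. Records were filtered for seal quality, seal drop and current amplitude, and mean percent values are reported.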

[6] = target: T1, Sodium channel protein type 5 subunit alpha; assay: Activation of recombinant human Nav1.5 late expressed in human HEK293 cells assessed as activation of late current at 100 uM by automated Qpatch clamp assay relative to control; assay type: ADME, cell-based; settings: hek293, 100 µM
In short: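 Part of an eight-assay CiPA cardiac ion channel panel run in duplicate on a QPatch HT automated patch-clamp system. Compound was prepared as a 30 mM DMSO stock and tested at 3, 30 and 100 µM. Recordings were filtered for seal quality, seal drop and current amplitude, and results are reported as mean percent values.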

[7] = target: Histamine H2 receptor (Homo sapiens) (UniProt P25021); assay: Inhibition of recombinant human full length histamine H2 receptor expressed in CHO-K1 cells using [125I] Aminopotentidine as […] at 100 uM incubated for 120 mins by scintillation counting method relative to control; assay type: cell-based
In short: (§1)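 Off-target screen against a panel of 44 receptors, enzymes and transporters, run in duplicate at a single 100 µM concentration. Results are given as % inhibition. No concentration-response follow-up was done.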

[8] = target: Sodium channel protein type 2 subunit alpha (Homo sapiens) (UniProt Q99250); assay: Inhibition of recombinant human full length Nav1.2 expressed in CHO-K1 cells at 100 uM by manual patch clamp assay relative to control; assay type: cell-based; in short: as §1
[9] = target: Sodium-dependent dopamine transporter (Homo sapiens) (UniProt Q01959); assay: Inhibition of recombinant human full length Dopamine transporter expressed in CHO-S cells at 100 uM in presence of [125I]-RTI-55 incubated for 180 mins by scintillation counting method relative to control; assay type: cell-based; in short: as §1
[10] = Cytotoxicity against human HepaRG assessed as reduction in cell viability at 100 uM incubated for 24 hrs by Cell-Titer Glo assay; assay type: cell-based; settings: HepaRG cells, read-out: INH
In short: (§2)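 ATP-based viability read-out in HepaRG cells over a five-point concentration series (0.01, 0.1, 1, 10, 100 µM). Results are given as % cytotoxicity at each concentration.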

[11] = Cytotoxicity against human HepaRG assessed as reduction in cell viability at 1 uM incubated for 24 hrs by Cell-Titer Glo assay; assay type: cell-based; settings: HepaRG cells, read-out: INH; in short: as §2
[12] = Cytotoxicity against human HepaRG assessed as reduction in cell viability at 0.1 uM incubated for 24 hrs by Cell-Titer Glo assay; assay type: cell-based; settings: HepaRG cells, read-out: INH; in short: as §2
[13] = Cytotoxicity against human HepaRG assessed as reduction in cell viability at 0.01 uM incubated for 24 hrs by Cell-Titer Glo assay; assay type: cell-based; settings: HepaRG cells, read-out: INH; in short: as §2
[14] = Permeability across apical to basolateral side in human Caco2 cells at 10 uM by LC-MS/MS analysis; assay type: ADME, cell-based; settings: Caco-2, read-out: permeability
[15] = Permeability across basolateral to apical side in human Caco2 cells at 10 uM by LC-MS/MS analysis; assay type: ADME, cell-based; settings: Caco-2, read-out: permeability
[16] = Metabolic stability in mouse liver microsomes assessed as half life at 10 uM incubated for 5 mins followed by NADPH addition and measured upto 60 mins by LC-MS analysis; assay type: ADME, Microsome; settings: time 65 min
CYP1A2 = CYP1A2 (Homo sapiens, UniProt P05177); assay: Inhibition of human liver microsome CYP1A2 at 10 uM in presence of NADPH incubated for 10 to 30 mins by LC-MS-MS analysis; assay type: ADME; settings: human liver microsomes, time 10-30 min
CYP2C19 = CYP2C19 (Homo sapiens, UniProt P33261); assay: Inhibition of human liver microsome CYP2C19 at 10 uM in presence of NADPH incubated for 10 to 30 mins by LC-MS-MS analysis; assay type: ADME; settings: human liver microsomes, time 10-30 min
CYP2D6 = CYP2D6 (Homo sapiens, UniProt P10635); assay: Inhibition of human liver microsome CYP2D6 at 10 uM in presence of NADPH incubated for 10 to 30 mins by LC-MS-MS analysis; assay type: ADME; settings: human liver microsomes, time 10-30 min
CYP3A4 = CYP3A4 (Homo sapiens, UniProt P08684); assay: Residual activity of human liver microsome CYP3A4 at 3 uM in presence of NADPH incubated for 10 to 30 mins by LC-MS-MS analysis; settings: human liver microsomes
[17] = Inhibition of Staphylococcus aureus DNA gyrase using relaxed pBR322 DNA as substrate incubated for 30 mins by agarose gel electrophoresis method

T1 sequence (Q14524 whole entry): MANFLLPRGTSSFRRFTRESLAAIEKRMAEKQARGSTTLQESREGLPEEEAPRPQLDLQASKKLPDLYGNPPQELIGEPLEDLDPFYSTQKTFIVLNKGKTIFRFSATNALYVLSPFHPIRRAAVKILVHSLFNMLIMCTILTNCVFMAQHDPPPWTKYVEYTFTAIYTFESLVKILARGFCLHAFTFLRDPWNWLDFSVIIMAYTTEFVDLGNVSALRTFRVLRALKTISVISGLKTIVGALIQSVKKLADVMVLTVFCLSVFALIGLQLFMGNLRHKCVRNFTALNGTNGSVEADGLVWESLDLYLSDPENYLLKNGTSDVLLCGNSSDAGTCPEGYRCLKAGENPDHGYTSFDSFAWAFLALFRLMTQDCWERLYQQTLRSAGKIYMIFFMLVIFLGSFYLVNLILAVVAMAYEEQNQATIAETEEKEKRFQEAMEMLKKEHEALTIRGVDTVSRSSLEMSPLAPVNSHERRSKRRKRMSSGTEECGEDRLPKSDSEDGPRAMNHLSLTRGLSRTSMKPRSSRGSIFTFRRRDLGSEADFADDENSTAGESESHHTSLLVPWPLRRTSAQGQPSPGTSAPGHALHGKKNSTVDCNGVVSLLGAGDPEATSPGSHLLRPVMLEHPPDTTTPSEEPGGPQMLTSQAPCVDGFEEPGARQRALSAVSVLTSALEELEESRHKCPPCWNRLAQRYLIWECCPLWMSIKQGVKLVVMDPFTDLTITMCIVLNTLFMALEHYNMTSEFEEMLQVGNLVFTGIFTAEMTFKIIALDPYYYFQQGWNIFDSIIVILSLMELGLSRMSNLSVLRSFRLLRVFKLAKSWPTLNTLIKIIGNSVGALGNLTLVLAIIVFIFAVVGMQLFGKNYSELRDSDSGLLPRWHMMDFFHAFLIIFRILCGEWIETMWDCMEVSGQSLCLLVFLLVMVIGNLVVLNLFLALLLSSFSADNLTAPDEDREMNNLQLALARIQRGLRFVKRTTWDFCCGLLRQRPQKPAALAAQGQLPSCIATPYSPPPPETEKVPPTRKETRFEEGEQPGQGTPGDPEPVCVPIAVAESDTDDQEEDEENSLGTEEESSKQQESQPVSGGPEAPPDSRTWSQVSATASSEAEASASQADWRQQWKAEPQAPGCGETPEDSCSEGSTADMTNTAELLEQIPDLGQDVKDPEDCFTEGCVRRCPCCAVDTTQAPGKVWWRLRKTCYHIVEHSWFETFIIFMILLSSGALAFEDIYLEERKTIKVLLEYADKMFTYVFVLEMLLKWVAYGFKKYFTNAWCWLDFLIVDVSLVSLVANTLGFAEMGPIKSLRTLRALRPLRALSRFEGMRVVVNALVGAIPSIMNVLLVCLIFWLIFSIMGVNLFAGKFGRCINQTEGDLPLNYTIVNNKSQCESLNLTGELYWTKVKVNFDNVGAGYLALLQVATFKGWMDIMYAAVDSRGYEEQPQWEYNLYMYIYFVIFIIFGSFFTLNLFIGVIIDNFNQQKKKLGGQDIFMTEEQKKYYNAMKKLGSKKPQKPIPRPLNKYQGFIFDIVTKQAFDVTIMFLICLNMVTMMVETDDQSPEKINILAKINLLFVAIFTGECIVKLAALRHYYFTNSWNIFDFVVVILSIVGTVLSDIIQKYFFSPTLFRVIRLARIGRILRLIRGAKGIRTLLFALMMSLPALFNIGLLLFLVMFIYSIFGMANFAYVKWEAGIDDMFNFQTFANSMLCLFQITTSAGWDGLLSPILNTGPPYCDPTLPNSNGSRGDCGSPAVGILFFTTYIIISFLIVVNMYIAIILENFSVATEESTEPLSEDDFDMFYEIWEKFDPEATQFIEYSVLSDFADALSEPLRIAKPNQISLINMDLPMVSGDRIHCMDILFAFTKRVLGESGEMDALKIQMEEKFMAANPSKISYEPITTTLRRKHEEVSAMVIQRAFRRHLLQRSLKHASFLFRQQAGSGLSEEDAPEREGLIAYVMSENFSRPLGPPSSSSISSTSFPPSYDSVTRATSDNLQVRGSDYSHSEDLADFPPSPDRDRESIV
Sodium-dependent dopamine transporter (Homo sapiens), sequence (Q01959 whole entry): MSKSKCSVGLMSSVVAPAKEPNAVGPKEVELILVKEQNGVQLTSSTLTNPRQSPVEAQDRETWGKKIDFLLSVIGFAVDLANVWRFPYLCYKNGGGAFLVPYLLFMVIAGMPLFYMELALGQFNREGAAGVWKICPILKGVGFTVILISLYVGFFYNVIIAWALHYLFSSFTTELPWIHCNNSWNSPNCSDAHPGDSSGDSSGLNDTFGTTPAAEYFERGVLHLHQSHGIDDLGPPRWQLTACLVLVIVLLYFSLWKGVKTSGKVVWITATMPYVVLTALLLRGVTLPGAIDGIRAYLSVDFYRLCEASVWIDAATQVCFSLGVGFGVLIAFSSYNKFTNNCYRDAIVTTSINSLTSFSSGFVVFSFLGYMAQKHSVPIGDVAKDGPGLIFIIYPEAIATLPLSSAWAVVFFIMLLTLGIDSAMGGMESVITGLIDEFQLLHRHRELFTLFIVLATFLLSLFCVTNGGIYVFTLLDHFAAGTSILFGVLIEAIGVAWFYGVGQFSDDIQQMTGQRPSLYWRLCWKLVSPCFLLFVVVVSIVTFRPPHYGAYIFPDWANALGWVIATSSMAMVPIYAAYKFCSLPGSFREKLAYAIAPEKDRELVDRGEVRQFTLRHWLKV
Nav1.5 (late current), sequence (Q14524 whole entry): as the sequence (Q14524 whole entry) above
CYP3A4, sequence (P08684 whole entry): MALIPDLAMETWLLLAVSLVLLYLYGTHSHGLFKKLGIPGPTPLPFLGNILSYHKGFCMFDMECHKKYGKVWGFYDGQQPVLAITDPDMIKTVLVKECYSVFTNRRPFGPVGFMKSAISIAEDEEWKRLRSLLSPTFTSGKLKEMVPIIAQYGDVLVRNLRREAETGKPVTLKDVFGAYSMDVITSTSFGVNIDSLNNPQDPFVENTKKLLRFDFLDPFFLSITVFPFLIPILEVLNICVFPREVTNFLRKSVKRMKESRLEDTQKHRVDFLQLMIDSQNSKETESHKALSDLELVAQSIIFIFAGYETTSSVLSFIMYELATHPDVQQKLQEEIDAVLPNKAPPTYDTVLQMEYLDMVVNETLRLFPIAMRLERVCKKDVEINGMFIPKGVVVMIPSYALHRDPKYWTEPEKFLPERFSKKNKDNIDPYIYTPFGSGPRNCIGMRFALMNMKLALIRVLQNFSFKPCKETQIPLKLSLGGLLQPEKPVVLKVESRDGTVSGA

## COc1ccc2ncc(F)c(CC[C@@]3(O)CO[C@@H]4[C@@H](NCc5cc6c(cn5)OCCO6)CO[C@@H]43)c2n1
Streptococcus pyogenes
  MIC: ≤ 0.12 µg/mL
Enterococcus faecalis
  MIC: 2 µg/mL (≈ 4.01 µM)
Staphylococcus aureus [1]
  MIC90: 2 µg/mL (≈ 4.01 µM)
Staphylococcus aureus [2]
  Ratio: 16
[3]
  IC50: 7.4 µM
Staphylococcus aureus [4]
  MIC: 2 µg/mL (≈ 4.01 µM)
Nav1.5 (late current)
  inhibition at 30 µM: 19.1%
[5]
  Activity: 3.4%
[6]
  Activity: 17%
[7]
  inhibition: 51%
[8]
  inhibition: 78%
[9]
  inhibition: 96%
[10]
  cytotoxicity at 24 h, 100 µM: 14%
[11]
  cytotoxicity at 24 h, 1 µM: 9%
[12]
  cytotoxicity at 24 h, 0.1 µM: 4%
[13]
  cytotoxicity at 24 h, 0.01 µM: 6%
[14]
  Papp A→B at 10 µM: 10.8 ×10⁻⁶ cm/s
[15]
  Papp B→A at 10 µM: 85.3 ×10⁻⁶ cm/s
[16]
  half-life at 10 µM: 3 min
CYP1A2
  inhibition at 10 µM: < 50%
CYP2C19
  inhibition at 10 µM: < 50%
CYP2D6
  inhibition at 10 µM: < 50%
CYP3A4
  residual activity at 3 µM: 60.4%
[17]
  IC50: 0.53 µM
